Activity calls are given as the source filed them. The calls are words filed in the database; no cut-off is given here.
Legend:
[1] = tested on: Bovine viral diarrhea virus 1; experiment: Antiviral activity against BVDV in MDBK cells assessed as reduction of virus-induced cytopathic effect; type: functional, organism-based; settings: Bovine viral diarrhea virus isolates and strains
[2] = Cytotoxicity against MDBK cells; type: cell-based, Bos taurus; settings: cattle
How it was run: (§1)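 MDBK or Huh 5-2 cells seeded at 5 · 10³ cells/well in MEM-FCS; serial compound dilutions added 24 h later. Read-out OD490 nm, expressed as OD treated/OD untreated control.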

[3] = (§2) Selectivity index, ratio of CC50 for MDBK cells to EC50 for BVDV; type: functional
Hepatitis C virus = experiment: Antiviral activity against HCV in Huh 5-2 cells assessed as […]; type: functional, organism-based, Hepacivirus hominis
How it was run: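 Huh 5-2 cells were seeded at 5×10³/well in complete DMEM with G418. After 24 h at 37 °C (5% CO₂), the medium was replaced with threefold serial compound dilutions in DMEM without G418 and incubated for 4 days. Values are means of 4–6 independent experiments.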

[4] = Cytotoxicity against Huh 5-2 cells; type: cell-based; settings: human; how it was run: as §1
[5] = Selectivity index, ratio of CC50 for Huh 5-2 cells to EC50 for HCV; type: functional
MDBK = experiment: as §2; type: functional

Compound | EC50 [1] [µM] | CC50 [2] [µM] | Ratio CC50/EC50 [3] | EC50 (Hepatitis C virus) [µM] | CC50 [4] [µM] | Ratio CC50/EC50 [5] | Activity (MDBK) | Activity [5]
Clc1cccc(-c2nc3ccn(Cc4ccc(Br)cc4)cc-3n2)c1 | 0.15 | > 33 | >220 | 83 | > 125 | >2 |  | 
Brc1ccc(Cn2ccc3nc(/C=C/c4ccccc4)nc-3c2)cc1 | 0.16 | 14 | 88 | 1.7 | 2.5 | >2 |  | 
Brc1ccc(Cn2ccc3nc(CCc4ccccc4)nc-3c2)cc1 | > 16 | 16 |  | 2.5 | 7.6 | 3 | inactive | 
Brc1ccc(Cn2ccc3nc(-c4ccncc4)nc-3c2)cc1 | 0.47 | > 33 | >70 | 14 | 38 | 3 |  | 
Cc1cccc(-c2nc3ccn(Cc4ccc(Br)cc4)cc-3n2)c1 | 0.06 | 23 | 372 | > 11 | 11 |  |  | inactive
Brc1ccc(Cn2ccc3nc(-c4cccc5ccccc45)nc-3c2)cc1 | 0.3 | 23 | 77 | 9.7 | 12 |  |  | inactive
Cc1ccc(-c2nc3ccn(Cc4ccc(Br)cc4)cc-3n2)cc1 | 0.4 | 21 | 53 | 8.2 | 13 | 2 |  | 
CN(C)c1cccc(-c2nc3ccn(Cc4ccc(Br)cc4)cc-3n2)c1 | 0.14 | 24 | 171 | > 79 | 79 |  |  | inactive
Brc1ccc(Cn2ccc3nc(-c4cc(Br)cc(Br)c4)nc-3c2)cc1 | > 33 | > 33 |  | > 96 | > 96 |  | inactive | inactive
Brc1ccc(Cn2ccc3nc(CCCCc4ccccc4)nc-3c2)cc1 | > 5 | 5 |  | > 2.2 | 2.2 |  | inactive | inactive
Brc1ccc(Cn2ccc3nc(-c4cccs4)nc-3c2)cc1 | 0.04 | > 33 | >825 | > 35 | 35 |  |  | inactive
Fc1ccccc1-c1nc2ccn(Cc3ccc(Cl)cc3)cc-2n1 | 0.11 | > 33 | >300 | 44 | 68 | 1.5 |  | 
Fc1ccccc1-c1nc2ccn(Cc3ccc(I)cc3)cc-2n1 | 0.07 | > 33 | >478 | 0.79 | 58 | 74 |  | 
Brc1ccc(Cn2ccc3nc(-c4ccc(Br)s4)nc-3c2)cc1 | 0.6 | > 33 | >55 | > 18 | 18 |  |  | inactive
Fc1cccc(-c2nc3ccn(Cc4ccc(Br)cc4)cc-3n2)c1 | 0.04 | > 33 | >825 | > 44 | 44 |  |  | inactive
FC(F)(F)c1cccc(-c2nc3ccn(Cc4ccc(Br)cc4)cc-3n2)c1 | 0.5 | > 33 | >72 | 23 | > 116 | >5 |  | 

Compound | EC50 [1] [µM] | CC50 [2] [µM] | Ratio CC50/EC50 [3] | EC50 (Hepatitis C virus) [µM] | CC50 [4] [µM] | Ratio CC50/EC50 [5] | Activity (MDBK) | Activity [5]
Brc1ccc(Cn2ccc3nc(-c4ccccc4)nc-3c2)cc1 |  |  |  | > 38 | 38 |  |  | inactive
COc1cccc(-c2nc3ccn(Cc4ccc(Br)cc4)cc-3n2)c1 | 0.05 | > 33 | >660 | 18 | 28 | 2 |  | 
Brc1ccc(Cn2ccc3nc(-c4ccccn4)nc-3c2)cc1 | 0.1 | 10 | 96 | 0.35 | 5.2 | 15 |  | 
Brc1ccc(Cn2ccc3nc(CSc4ccccc4)nc-3c2)cc1 | > 25 | 25 |  | 4.9 | 9.7 | 2 | inactive | 
Brc1ccc(Cn2ccc3nc(CCCc4ccccc4)nc-3c2)cc1 | 3 | 22 | 8 | 7.4 | 12 | 2 |  | 
Clc1ccc(-c2nc3ccn(Cc4ccc(Br)cc4)cc-3n2)cc1 | 0.7 | > 33 | >47 | 13 | 17 |  |  | inactive
Fc1ccc(-c2nc3ccn(Cc4ccc(Br)cc4)cc-3n2)cc1 | 0.17 | > 33 | >194 | 31 | 37 |  |  | inactive
Cc1ccccc1-c1nc2ccn(Cc3ccc(Br)cc3)cc-2n1 | 0.061 | > 33 | >541 | 24 | 21 |  |  | inactive
Brc1ccc(Cn2ccc3nc(-c4ccccc4Br)nc-3c2)cc1 | 0.5 | > 33 | >66 | 21 | 36 | 2 |  | 
Clc1ccccc1-c1nc2ccn(Cc3ccc(Br)cc3)cc-2n1 | 0.33 | > 33 | >100 | 25 | 43 | 2 |  | 
Brc1ccc(Cn2ccc3nc(-c4cccc(Br)c4)nc-3c2)cc1 | 0.11 | > 33 | >300 | > 113 | > 113 |  |  | inactive
Brc1ccc(Cn2ccc3nc(-c4cccnc4)nc-3c2)cc1 | 0.16 | > 33 | >206 | 109 | 126 |  |  | inactive
CCc1nc2ccn(Cc3ccc(Br)cc3)cc-2n1 | 0.38 | > 33 | >87 | > 92 | 92 |  |  | inactive
Brc1ccc(Cn2ccc3nc(-c4cccc(I)c4)nc-3c2)cc1 | 0.07 | > 33 | >83 | 5.7 | 12 | 2 |  | 
Brc1ccc(Cn2ccc3nc(COc4ccccc4)nc-3c2)cc1 | > 8 | > 33 |  | 25 | 35 | 1.5 |  | 
Brc1ccc(Cn2ccc3nc(-c4ccc5ccccc5c4)nc-3c2)cc1 | 0.03 | 7 | 259 | 5.7 | 9.7 | 2 |  | 

Source: ChEMBL document CHEMBL1143779, “Antiviral 2,5-disubstituted imidazo[4,5-c]pyridines: from anti-pestivirus to anti-hepatitis C virus activity” (Bioorg Med Chem Lett, 2007)
